Converted amounts (≈) assume the structure as drawn.
What was measured:
Leishmania donovani [1] = test: Antileishmanial activity against Leishmania donovani extracellular promastigotes after 72 hrs by luciferase activity-based drug susceptibility assay; type: functional, organism-based
In short: (§1)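 Transgenic L. donovani promastigotes tested at various concentrations up to a maximum of 10 µg/ml, with sodium stibogluconate and pentamidine as reference drugs. IC50 derived by Probit analysis.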

Leishmania donovani [2] = test: Antileishmanial activity against Leishmania donovani intracellular amastigotes infected in mouse J774A1 cells after 48 hrs by luciferase activity-based drug susceptibility assay; type: functional, organism-based; settings: for Activity: J774.A1; for IC50: J774.A1, 48 h
In short: (§2)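 Intracellular amastigotes of transgenic L. donovani in mouse J-774-A-1 macrophages, exposed to a range of concentrations up to a maximum of 10 µg/ml. Sodium stibogluconate and pentamidine served as reference drugs. IC50 calculated by Probit analysis.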

[3] = (§3) Selectivity index, ratio of CC50 for mouse J774A1 cells to IC50 for Leishmania donovani intracellular amastigotes infected in mouse J774A1 cells; type: functional, J774.A1
In short: (§4)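 SI is based on CC50 in J-774-A-1 macrophages and IC50 in the antileishmanial assay.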

[4] = Cytotoxicity against mouse J774A1 cells after 48 hrs by Geimsa staining method; type: cell-based, J774.A1
In short: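 Mouse macrophage line J-774-A-1 used for the cytotoxicity read-out. CC50 is the concentration giving 50% inhibition of cell viability.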

Leishmania donovani [5] = test: Antileishmanial activity against Leishmania donovani intracellular amastigotes infected in mouse J774A1 cells at 10 ug/ml after 48 hrs by luciferase activity-based drug susceptibility assay; type: functional; settings: for inhibition at 10 µg/mL: J774.A1, 48 h; in short: as §2
Leishmania donovani [6] = test: Antileishmanial activity against Leishmania donovani extracellular promastigotes at 10 ug/ml after 72 hrs by luciferase activity-based drug susceptibility assay; type: functional; in short: as §1
Leishmania donovani [7] = test: Antileishmanial activity against Leishmania donovani infected in hamster assessed as inhibition of parasite growth at 50 mg/kg, ip for 10 days; type: functional; settings: 240 h, route intraperitoneal
In short: (§5)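 L. donovani-infected hamster model. Dosing was intraperitoneal, 10 doses: test compounds at 50 mg/kg, sodium stibogluconate at 20 mg/kg, pentamidine at 40 mg/kg. Read-out is percent inhibition of parasites.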

Leishmania donovani [8] = test: Antileishmanial activity against Leishmania donovani infected in hamster assessed as inhibition of parasite growth at 40 mg/kg, ip for 10 days; type: functional; settings: 240 h, route intraperitoneal; in short: as §5
J774.A1 = test: as §3; type: functional; in short: as §4
Leishmania donovani [9] = test: Antileishmanial activity against Leishmania donovani infected in hamster assessed as inhibition of parasite growth at 20 mg/kg, ip for 10 days; type: functional, organism-based; parameters: dose 20 mg/kg; in short: as §5

| IC50 (Leishmania donovani [1]) | IC50 (Leishmania donovani [2]) | Molecule | Activity (Leishmania donovani [1]) | Activity (Leishmania donovani [2]) | Ratio CC50/IC50 [3] | CC50 at 48 h [4] | inhibition at 10 µg/mL (Leishmania donovani [5]) | inhibition at 10 µg/mL (Leishmania donovani [6]) | inhibition in vivo at 50 mg/kg (Leishmania donovani [7]) | inhibition in vivo at 40 mg/kg (Leishmania donovani [8]) | Ratio CC50/IC50 (J774.A1) | inhibition (Leishmania donovani [9]) | inhibition (Leishmania donovani [5]; J774.A1) | inhibition (Leishmania donovani [6]) |
| --- | --- | --- | --- | --- | --- | --- | --- | --- | --- | --- | --- | --- | --- | --- |
| 2.37 µg/mL (≈ 6.42 µM) | 2.13 µg/mL (≈ 5.77 µM) | O=[N+]([O-])c1ccc(O[C@H]2CCCC[C@@H]2Cn2ccnc2)c(C(F)(F)F)c1 | Dose-dependent effect | Dose-dependent effect | 6.49 | 13.8 µg/mL (≈ 37.5 µM) | 100% | 100% |  |  |  |  |  |  |
| 2.06 µg/mL (≈ 5.47 µM) | 3 µg/mL (≈ 7.97 µM) | FC(F)(F)c1ccc(OC2C(n3ccnc3)CCCC2n2ccnc2)cc1 (stereo not drawn) | Dose-dependent effect | Dose-dependent effect | 32.143 | 96.4 µg/mL (≈ 256 µM) | 100% | 100% | 36.8% |  |  |  |  |  |
| 0.82 µg/mL (≈ 2.72 µM) | 4.57 µg/mL (≈ 15.2 µM) | O=[N+]([O-])c1ccc(O[C@H]2CCCC[C@@H]2Cn2ccnc2)cc1 | Dose-dependent effect | Dose-dependent effect | 9.757 | 44.6 µg/mL (≈ 148 µM) | 100% | 100% |  |  |  |  |  |  |
| 0.643 µg/mL (≈ 1.89 µM) | 12.1 µg/mL (≈ 35.6 µM) | N=C(N)c1ccc(OCCCCCOc2ccc(C(=N)N)cc2)cc1 [PENTAMIDINE] | Dose-dependent effect | Dose-dependent effect | 2.58 | 31.3 µg/mL (≈ 92 µM) | 100% | 100% |  | 92% |  |  |  |  |
| 6.72 µg/mL (≈ 15 µM) | 0.588 µg/mL (≈ 1.31 µM) | O=[N+]([O-])c1ccc(OC2C(Cn3ccnc3)CCCC2Cn2ccnc2)c(C(F)(F)F)c1 (stereo not drawn) | Dose-dependent effect | Dose-dependent effect | 24.557 | 14.4 µg/mL (≈ 32.1 µM) | 100% | 100% |  |  |  |  |  |  |
| 6.13 µg/mL (≈ 16.5 µM) | 3.02 µg/mL (≈ 8.13 µM) | O=[N+]([O-])c1ccc(OC2C(n3ccnc3)CCCC2n2ccnc2)c(F)c1 (stereo not drawn) | Dose-dependent effect | Dose-dependent effect | 30 | 90.6 µg/mL (≈ 244 µM) | 100% | 100% | 56.7% |  |  |  |  |  |
| 1.08 µg/mL (≈ 3.38 µM) | 0.71 µg/mL (≈ 2.22 µM) | O=[N+]([O-])c1ccc(O[C@H]2CCCC[C@@H]2Cn2ccnc2)c(F)c1 | Dose-dependent effect | Dose-dependent effect | >140.84 | > 100 µg/mL | 100% | 100% | 55.4% |  |  |  |  |  |
| 0.81 µg/mL (≈ 2.5 µM) | 3.83 µg/mL (≈ 11.8 µM) | FC(F)(F)c1ccc(O[C@H]2CCCC[C@@H]2Cn2ccnc2)cc1 | Dose-dependent effect | Dose-dependent effect | 9.292 | 35.6 µg/mL (≈ 110 µM) | 100% | 100% |  |  |  |  |  |  |
| 4.67 µg/mL (≈ 13.2 µM) | 8.76 µg/mL (≈ 24.8 µM) | O=[N+]([O-])c1ccc(OC2C(n3ccnc3)CCCC2n2ccnc2)cc1 (stereo not drawn) | Dose-dependent effect | Dose-dependent effect | >11.4 | > 100 µg/mL | 100% | 100% |  |  |  |  |  |  |
| 3.28 µg/mL (≈ 8.12 µM) | 1.13 µg/mL (≈ 2.79 µM) | FC(F)(F)c1ccc(OC2C(Cn3ccnc3)CCCC2Cn2ccnc2)cc1 (stereo not drawn) | Dose-dependent effect | Dose-dependent effect | 83.6 | 94.5 µg/mL (≈ 234 µM) | 100% | 100% | 51% |  |  |  |  |  |
|  |  | D-gluconic acid 2,4:2',4'-O-[oxybis(oxidostibylidyne)]bis-trisodium salt nonahydrate | Dose-dependent effect | Dose-dependent effect |  |  |  |  |  |  | 6.38 | 84.1% | 100% | 100% |
| 9.57 µg/mL (≈ 25.1 µM) | 2.44 µg/mL (≈ 6.39 µM) | O=[N+]([O-])c1ccccc1OC1C(Cn2ccnc2)CCCC1Cn1ccnc1 (stereo not drawn) | Dose-dependent effect | Dose-dependent effect | 28.47 | 69.4 µg/mL (≈ 182 µM) | 100% | 100% |  |  |  |  |  |  |
| 5.52 µg/mL (≈ 14.5 µM) | 1.97 µg/mL (≈ 5.16 µM) | O=[N+]([O-])c1ccc(OC2C(Cn3ccnc3)CCCC2Cn2ccnc2)cc1 (stereo not drawn) | Dose-dependent effect | Dose-dependent effect | 37.51 | 73.9 µg/mL (≈ 194 µM) | 100% | 100% | 52% |  |  |  |  |  |
| 9.4 µg/mL (≈ 36.1 µM) | 10.8 µg/mL (≈ 41.4 µM) | OC1C(Cn2ccnc2)CCCC1Cn1ccnc1 (stereo not drawn) | Dose-dependent effect | Dose-dependent effect | >9.28 | > 100 µg/mL | 100% | 100% |  |  |  |  |  |  |
| 4.23 µg/mL (≈ 14 µM) | 6.72 µg/mL (≈ 22.3 µM) | O=[N+]([O-])c1ccccc1O[C@H]1CCCC[C@@H]1Cn1ccnc1 | Dose-dependent effect | Dose-dependent effect | 9.39 | 63.1 µg/mL (≈ 209 µM) | 100% | 100% |  |  |  |  |  |  |
| 3.57 µg/mL (≈ 8.94 µM) | 1.17 µg/mL (≈ 2.93 µM) | O=[N+]([O-])c1ccc(OC2C(Cn3ccnc3)CCCC2Cn2ccnc2)c(F)c1 (stereo not drawn) | Dose-dependent effect | Dose-dependent effect | 33.64 | 39.4 µg/mL (≈ 98.6 µM) | 100% | 100% | 77.9% |  |  |  |  |  |

— ChEMBL document CHEMBL1136836, “Aryloxy cyclohexyl imidazoles: a novel class of antileishmanial agents” (Bioorg Med Chem Lett, 2009)
